The source of these data is ChEMBL document CHEMBL1142671, “Chiral DNA gyrase inhibitors. 3. Probing the chiral preference of the active site of DNA gyrase. Synthesis of 10-fluoro-6-methyl-6,7-dihydro-9-piperazinyl- 2H-benzo[a]quinolizin-20-one-3-carboxylic acid analogues” (J Med Chem, 2005).

In brackets after ≈: the same amount, converted by molar mass.

One assay concerns the target Nucleic Acid. The assay is described as follows: In vitro inhibitory concentration against DNA gyrase from Micrococcus luteus […]. In kind it is nucleic-acid assay. In outline:
(§1)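 Purified DNA gyrase, isolated from Escherichia coli H560 or Micrococcus luteus; IC50 in µg/mL, averaged over triplicate runs.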

Assay [1] deals with Escherichia coli. The assay is described as follows: In vitro minimum inhibitory concentration against Escherichia coli SS was determined. In kind it is functional. In outline: (§2)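 Two-fold agar dilution series; MIC taken as the average of triplicate runs. Tested against intact Gram-positive and Gram-negative bacteria.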
A further assay relates to Staphylococcus aureus. The assay is described as follows: In vitro minimum inhibitory concentration against Staphylococcus aureus ATCC 6538P was determined. Format: functional. In outline: as §2
In a further assay the test system is Pseudomonas aeruginosa. The assay is described as follows: In vitro minimum inhibitory concentration against Pseudomonas aeruginosa was determined. Format: functional. An outline of the steps: as §2
A short description of assay [2]: In vitro minimum inhibitory concentration against […] faecium ATCC 8043 was determined. In kind it is functional. In outline:
as §2

Assay [3] deals with Escherichia coli. The assay is described as follows: In vitro minimum inhibitory concentration against Escherichia coli Juhl was determined. In kind it is functional. An outline of the steps:
as §2

Assay [4] deals with Escherichia coli. The assay is described as follows: In vitro minimum inhibitory concentration against Escherichia coli H560 was determined. In kind it is functional. In outline:
as §2

The next assay concerns the target DNA gyrase (Escherichia coli, UniProt P0AES4+P0AES6). The assay is described as follows: In vitro inhibitory concentration against DNA gyrase from Escherichia coli H560. Format: protein-complex assay. In outline:
as §1

Assay [5] relates to Escherichia coli. The assay is described as follows: In vitro minimum inhibitory concentration against Escherichia coli KNK 437 was determined. In kind it is functional. An outline of the steps:
as §2

The next assay concerns Micrococcus luteus. The assay is described as follows: In vitro minimum inhibitory concentration against Micrococcus luteus 9341 was determined. Format: functional. In outline:
as §2

For orientation: IC50 means the concentration that gives 50% inhibition. Lower therefore signals inhibition by little substance. For orientation: MIC means the lowest concentration that inhibits growth of the organism. Take `C[C@@H]1Cc2ccccc2-c2cc(=O)c(C(=O)O)cn21`: the IC50 against Nucleic Acid is above 250 µg/mL; on DNA gyrase it was 125 µM. For the same compound, the MIC was 6.25 µg/mL (≈ 24.5 µM) with Escherichia coli [1]; 25 µg/mL (≈ 97.9 µM) in the assay with Staphylococcus aureus; 100 µg/mL (≈ 392 µM) against Pseudomonas aeruginosa; above 100 µg/mL in assay [2]; 25 µg/mL (≈ 97.9 µM) in the assay on Escherichia coli [3]; 50 µg/mL (≈ 196 µM) with Escherichia coli [4]. Moreover, the MIC is above 100 µg/mL in the assay on Escherichia coli [5] and 100 µg/mL (≈ 392 µM) against Micrococcus luteus.

With `O=C(O)c1cn(C2CC2)c2cc(N3CCNCC3)c(F)cc2c1=O` [CIPROFLOXACIN], the MIC with Escherichia coli [1] is 0.005 µg/mL (≈ 0.0151 µM); with Staphylococcus aureus, 0.2 µg/mL (≈ 0.604 µM); in the assay on Pseudomonas aeruginosa it was 0.05 µg/mL (≈ 0.151 µM); in assay [2] it was 0.78 µg/mL (≈ 2.35 µM); in the assay on Micrococcus luteus it was 1.56 µg/mL (≈ 4.71 µM).

As for `CC1Cc2cc(N3CCNCC3)c(F)cc2-c2cc(=O)c(C(=O)O)cn21` (stereo not given), the MIC against Staphylococcus aureus is 25 µg/mL (≈ 70 µM); with Pseudomonas aeruginosa, 50 µg/mL (≈ 140 µM); in the assay with Escherichia coli [3], 50 µg/mL (≈ 140 µM); against Escherichia coli [5], 0.2 µg/mL (≈ 0.56 µM). This compound had an IC50 against DNA gyrase of 83.9 µM.

Consider `C[C@H]1Cc2ccccc2-c2cc(=O)c(C(=O)O)cn21`, for which the concentration for half-maximal inhibition (IC50) was above 250 µg/mL against Nucleic Acid and 78.3 µM against DNA gyrase. Besides, the MIC in the assay on Escherichia coli [1] was 1.56 µg/mL (≈ 6.11 µM); in the assay on Staphylococcus aureus, 50 µg/mL (≈ 196 µM); in the assay with Pseudomonas aeruginosa, 50 µg/mL (≈ 196 µM); in assay [2] it was above 100 µg/mL; in the assay with Escherichia coli [3] it was 25 µg/mL (≈ 97.9 µM); with Escherichia coli [4] it was 25 µg/mL (≈ 97.9 µM). Further, the MIC in the assay with Escherichia coli [5] and in the assay on Micrococcus luteus was above 100 µg/mL in each case.
